Compound activity deposited in PubChem BioAssay by The Scripps Research Institute Molecular Screening Center.
An excerpt weighted towards active compounds, which were near 1.8% of everything screened.
CHRM5 agonist = human M5 muscarinic receptor agonists, primary screen, CHO-K1 cells, Fluo-8 calcium fluorescence; Muscarinic acetylcholine receptor M5 (Homo sapiens), P08912; CHO-K1 hM5 cells; 0% DMSO wells, 100% maximal acetylcholine response; activation, % at 3 µM; actives 0.19% (n = 360,000); AID 624037, 2012;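 active means activation above the run's mean over test compounds plus 3 SD, cut at about 23% in these data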;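 further: signal is peak over basal fluorescence ratio across the kinetic read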
Target sequence (P08912 whole entry, looked up): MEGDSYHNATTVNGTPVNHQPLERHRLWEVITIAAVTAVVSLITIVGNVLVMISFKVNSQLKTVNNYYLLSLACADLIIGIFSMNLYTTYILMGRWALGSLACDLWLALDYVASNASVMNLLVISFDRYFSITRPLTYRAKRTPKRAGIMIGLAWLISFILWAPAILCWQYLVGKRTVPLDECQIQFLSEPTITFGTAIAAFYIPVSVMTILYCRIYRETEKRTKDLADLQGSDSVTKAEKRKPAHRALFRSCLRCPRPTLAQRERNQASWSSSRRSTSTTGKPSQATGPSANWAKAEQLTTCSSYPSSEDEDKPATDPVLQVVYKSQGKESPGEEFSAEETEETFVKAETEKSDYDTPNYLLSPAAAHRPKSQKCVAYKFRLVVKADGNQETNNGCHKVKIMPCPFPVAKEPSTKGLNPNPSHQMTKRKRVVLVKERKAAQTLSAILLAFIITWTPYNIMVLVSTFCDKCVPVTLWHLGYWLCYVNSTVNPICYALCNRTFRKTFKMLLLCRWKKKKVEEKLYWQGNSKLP
CHRM4 antagonist = human M4 muscarinic receptor antagonists, primary screen, CHO cells, Fluo-8 calcium fluorescence. Muscarinic acetylcholine receptor M4 (Homo sapiens), P08173. AID 624125, 2012. inhibition, % at 3 µM. CHO-hM4 cells, ACh EC80. actives 0.73% (n = 360,000);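 active means inhibition above its plate's cutoff, the mean inhibition of sample wells plus 3 SD, cut at about 27% in these data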;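 further: 0% = acetylcholine EC80 with DMSO and 100% = DMSO without agonist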
CHRM5 PAM = human M5 muscarinic receptor positive allosteric modulators, primary screen, CHO-K1 cells, Fluo-8 calcium fluorescence | Muscarinic acetylcholine receptor M5 (Homo sapiens), P08912 | activation, % at 3 µM | CHO-K1 hM5, ACh EC20 PAM; 0% = ACh EC20, 100% = ACh EC100 | actives 0.3% (n = 360,000);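 active means activation above the run cutoff, the mean activation of all test compounds plus 3 SD, cut at about 18% in these data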
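Probe or stimulus: acetylcholine, EC20 level; Assay system: human M5 receptor in CHO-K1 cells; Schedule: compound preincubation 140 s before EC20 acetylcholine addition; Technique: intracellular calcium via Fluo-8 fluorescence; Dosing: single-point, 3 µM nominal; Read-out basis: percent activation from peak-over-basal fluorescence ratio, scaled EC20-to-EC100 acetylcholine; Repeats: one well per compound, no replicates.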
M4 ag = human M4 muscarinic receptor agonists, primary screen, CHO-K1 cells, Fluo-8 calcium fluorescence; activation, % at 3 µM; AID 624127, 2012; actives 0.14% (n = 360,000); Muscarinic acetylcholine receptor M4 (Homo sapiens), P08173; CHO-K1 hM4/Gqi5; vehicle 0%, full acetylcholine response 100%;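 active means activation above the run mean over all test wells plus 3 SD, cut at about 32% in these data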;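 further: peak over basal fluorescence ratio per well then scaled between controls; 0% = DMSO wells and 100% = acetylcholine at EC100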
CHRM4 PAM = human M4 muscarinic receptor positive allosteric modulators, primary screen, CHO-K1 cells, Fluo-8 calcium fluorescence. actives 0.4% (n = 360,000). activation, % at 3 µM. AID 624126, 2012. CHO-K1 hM4/Gqi5, ACh EC20; 0% = ACh EC20, 100% = maximal ACh;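 active means activation above its plate's cutoff, the mean activation of sample wells plus 3 SD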
CHRM5 antagonist = human M5 muscarinic receptor antagonists, primary screen, CHO cells, Fluo-8 calcium fluorescence | actives 0.59% (n = 360,000) | CHO-hM5 cells, ACh EC80 | inhibition, % at 3 µM | AID 624040, 2012;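 active means inhibition above a per-plate cutoff, the mean of that plate's test compounds plus 3 SD, cut at about 27% in these data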;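 further: 0% = acetylcholine EC80 with DMSO and 100% = DMSO without agonist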
The depositor's hits bear a star.

SMILES	CHRM5 agonist	CHRM4 antagonist	CHRM5 PAM	M4 ag	CHRM4 PAM	CHRM5 antagonist
C(=C\c1ccccc1)/CN1CCN(C(c2ccnc3ccccc23)c2nnnn2C2CCCC2)CC1 (stereo not given)	-8	31*	-22	1	-15	86*
OC(CCN1CCCC1)(c1ccccc1)C1CCCCC1 (stereo not given)	-2	99*	-19	1	-17	99*
CCOc1ccccc1CNS(=O)(=O)c1ccc(-c2cnc(C3CC3)o2)cc1	3	28*	-16	19	-11	28*
Cc1ccc(NS(=O)(=O)c2c(C)[nH]c(C)c2C(=O)N2CCCCC2)cc1C	-5	-14	-4	2	10	6
CCOC(=O)CCc1c(C)n(CC)c2cc(-c3ccccc3OC)nn2c1=O	-9	-9	13	-1	19*	0
CC(C)(C)NCCC(O)c1cc(C(F)(F)F)nc2c(C(F)(F)F)cccc12 (stereo not given)	4	-2	5	14	-3	3
O=C(Cn1ccccc1=S)c1ccc(Cl)c(Cl)c1	-8	-1	-13	2	-3	16
COc1ccc(C(=O)C2CCCN(Cc3cccc4c3OCO4)C2)cc1OC (stereo not given)	-10	14	1	0	-19	-3
COc1cccc(CN(C)C(=O)c2ccc(OCC(=O)Nc3cccc(C(F)(F)F)c3)c(OC)c2)c1	4	19	-29	21	-12	29*
CC1CCCCN1C(=O)CSc1nc(N)nc(N)n1 (stereo not given)	0	-6	-4	1	26*	10
Cc1ccc(S(=O)(=O)N2CCC(C(=O)N3CCC3)CC2)cc1	-3	5	-7	1	0	2
O=C(Nc1ccc(F)cc1)C1CCCN1S(=O)(=O)c1ccc(Br)cc1 (stereo not given)	-3	-9	5	3	25*	0
COc1ccccc1C(C[N+](=O)[O-])c1c(N)n(C)c(=O)n(C)c1=O (stereo not given)	-2	-1	0	0	-5	7
Cc1ccc(NC(=O)CCS(=O)(=O)c2cccc3nonc23)c(Cl)c1	-1	-1	3	0	2	1
O=C(NCCN1CCN(Cc2ccccc2)CC1)Nc1cc(Cl)cc(Cl)c1	13	43*	-28	45*	-53	21
CC(C)CCN1CCN(Cc2cccc(-n3cccn3)c2)CC1CCO (stereo not given)	-8	2	-1	0	-25	4
Cc1sc2ncnc(N3CCC(C(=O)Nc4ccc(Cl)c(Cl)c4)CC3)c2c1C	-1	0	-5	3	23*	19
CC1(C(=O)NCc2ccco2)Cc2c(-c3cccc(C(N)=O)c3)ccnc2O1 (stereo not given)	0	-4	5	0	2	-1
CCN(CC)CCOC(=O)C1c2ccccc2Oc2ccccc21	-7	98*	-16	1	-33	100*
O=C(COC(=O)c1ccccc1NS(=O)(=O)c1ccc(Cl)cc1)NCc1ccccc1	0	0	10	2	21*	-10
O=C1CCC/C(=N/NC(=O)c2sc3ccccc3c2Cl)C1	24*	21	-11	23	-17	17
O=c1cc(C(F)(F)F)[nH]c2c(OC(F)(F)F)cccc12	4	4	-13	5	8	15
CN1C(=O)c2cccc3c(Cl)ccc(c23)C1=O	-1	-15	10	0	5	-9
CCC1(c2ccc(F)cc2)NC(=O)N(CC(=O)Nc2ccccc2Cl)C1=O (stereo not given)	33*	7	-10	18	-4	-9
Cc1c(O)cc2c(c1O)C(=O)CC(c1ccccc1)O2 (stereo not given)	47*	94*	-17	60*	-17	84*
SMILES	CHRM5 agonist	CHRM4 antagonist	CHRM5 PAM	M4 ag	CHRM4 PAM	CHRM5 antagonist
Cc1cc(C(=O)CSc2nc3ccc(Cl)cc3[nH]2)c(C)n1CC1CCCO1 (stereo not given)	4	31*	-18	12	-12	19
CSc1cccc(NC(N)=O)c1	4	-5	8	0	0	-4
CN(C)S(=O)(=O)Oc1cc(Cl)ccc1C(=O)Nc1ccc(F)cc1F	4	14	-17	15	-7	21
CCOc1ccc(-c2noc([C@@H]3O[C@H](CO)[C@@H](O)[C@H]3O)n2)cc1	0	-9	3	1	7	0
S=c1[nH]ncn1-c1ccccn1	-3	5	6	0	25*	-4
CN1CCCC(CC2Oc3ccccc3Sc3ccccc32)C1 (stereo not given)	-5	73*	-18	5	-41	54*
O=C(NCc1ccc(Cl)cc1)c1n[nH]c([N+](=O)[O-])c1Cl	5	5	-6	3	-4	-5
Cc1cc(/C=N/NC(=O)c2ccsc2)c(C)n1-c1cnccn1	3	9	28*	1	7	0
Cc1ccc(N/C(SCc2ccccc2C)=C(/C#N)C(=O)NCc2ccco2)cc1C	-4	27*	-10	0	-21	4
Cc1cc(C)nc(NS(=O)(=O)c2ccc(NC(=O)C3CC3)cc2)n1	-1	-13	0	1	3	7
Nc1nc(N2CCCCC2)nc2ccccc12	-8	22	-23	1	-19	16
NNC(=O)COc1cccc(Oc2ccccc2)c1	-2	3	-4	1	-6	0
CCc1nn(-c2cc(Cl)ccc2OC)c2c1C(=O)CCC2	-5	-2	18*	-1	10	-11
Cc1ccc(Nc2nc(N)nc(CSC(=S)N3CCOCC3)n2)cc1	0	-5	0	0	-2	0
CN1C(=O)c2cccc3c(N(C)C)ccc(c23)C1=O	41*	11	-10	15	-6	21
